High-throughput results as filed in PubChem.
TRPC4 block = inhibitors of mouse TRPC4 channel; Q9QUQ5; HEK293 TRPC4beta/mu-opioid, DAMGO-evoked Fluo4 calcium flux; hits give low values; B-score at 10 µM; hit rate 0.39% among 300,000; AID 2247;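 active = B-score over 3 SD under the library average, no early fluorescence shift, positive overall ratio signal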
Target sequence (Q9QUQ5 whole entry, looked up): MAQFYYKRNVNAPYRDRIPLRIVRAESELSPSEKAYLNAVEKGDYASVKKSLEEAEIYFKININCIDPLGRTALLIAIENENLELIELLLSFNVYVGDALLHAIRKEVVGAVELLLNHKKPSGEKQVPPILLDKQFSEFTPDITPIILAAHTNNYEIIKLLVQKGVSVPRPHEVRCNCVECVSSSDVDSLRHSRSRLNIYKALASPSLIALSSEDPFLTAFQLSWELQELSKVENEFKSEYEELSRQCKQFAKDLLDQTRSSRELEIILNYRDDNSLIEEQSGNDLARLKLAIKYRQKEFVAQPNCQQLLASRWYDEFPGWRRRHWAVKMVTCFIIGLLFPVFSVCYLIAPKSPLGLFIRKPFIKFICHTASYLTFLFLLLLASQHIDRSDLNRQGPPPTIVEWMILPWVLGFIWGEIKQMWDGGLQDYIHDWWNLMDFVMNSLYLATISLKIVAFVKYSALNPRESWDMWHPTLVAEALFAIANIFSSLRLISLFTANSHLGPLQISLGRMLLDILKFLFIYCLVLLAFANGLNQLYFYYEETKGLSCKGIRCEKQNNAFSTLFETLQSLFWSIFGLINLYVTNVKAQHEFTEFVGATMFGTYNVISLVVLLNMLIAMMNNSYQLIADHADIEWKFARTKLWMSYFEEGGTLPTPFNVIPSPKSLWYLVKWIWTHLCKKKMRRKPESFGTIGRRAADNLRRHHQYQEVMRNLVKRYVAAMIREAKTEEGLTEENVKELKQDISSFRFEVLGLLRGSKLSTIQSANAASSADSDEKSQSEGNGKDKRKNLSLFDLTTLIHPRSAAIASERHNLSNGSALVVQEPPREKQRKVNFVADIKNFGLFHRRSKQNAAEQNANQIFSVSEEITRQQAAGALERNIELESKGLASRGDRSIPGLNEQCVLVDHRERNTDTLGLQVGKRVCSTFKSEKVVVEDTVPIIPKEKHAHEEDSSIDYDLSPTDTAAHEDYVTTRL
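Assay system – HEK293 line stably carrying TRPC4beta and mu-opioid receptor · Doses – single dose · Detection – Fluo4 calcium-dye fluorescence, kinetic read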
TRPC6 activator = mouse TRPC6 channel activation; Q61143; hit rate 0.13% among 310,000; HEK293-TRPC6 membrane potential dye fluorescence; hits give high values; B-score at 10 µM;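 active = B-score of the integrated fluorescence ratio above library mean plus 3 SD, and starting fluorescence ratio within library mean plus 5 SD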;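 also: higher score means more depolarization so channel activation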
TRPC4 potent = allosteric potentiators of mouse TRPC4 channel; Q9QUQ5; HEK293 TRPC4beta/mu-opioid, DAMGO EC20, Fluo-4 Ca2+ flux; hits give high values; B-score at 10 µM; hit rate 0.42% among 310,000; AID 2227;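 active = B-score of calcium response area above 5 SD of library B-scores, with initial fluorescence ratio within 5 SD of library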;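 also: B-score of integrated fluorescence ratio over time as area under calcium response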
TRPC4 agonist = opens the mouse TRPC4 cation channel. Q9QUQ5. HEK293 TRPC4beta/mu-opioid, Fluo4 calcium fluorescence; hits give high values. B-score at 10 µM. hit rate 0.49% among 310,000. AID 2237;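 active = B-score above 5 SD of library B-scores, and initial fluorescence ratio not above library mean plus 5 SD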;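 also: positive B-score marks a calcium rise read as TRPC4 activation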
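Assay system: HEK293 cells stably co-expressing mouse TRPC4beta and mu-opioid receptor / Timing: Fluo4 dye loading 45 min at room temperature, 110 s recording / Signal: Fluo4 calcium-sensitive dye fluorescence, kinetic, 1 Hz baseline / Read-out: integrated baseline-normalised fluorescence ratio, converted to per-well B score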
TRPC6 inhibitor = mouse TRPC6 channel inhibition; HEK293-TRPC6, membrane potential dye, ACh-evoked depolarization; hits give low values; hit rate 1.1% among 310,000; AID 2553; B-score at 10 µM;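 active = B-score under library mean minus 3 SD, initial fluorescence not abnormally high, positive integrated signal ratio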;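 also: B-score derived from integrated fluorescence ratio over the kinetic read; more negative B-score means stronger inhibition of depolarization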
TRPC4 spec 2 = second check of whether TRPC6 inhibitors also affect mouse TRPC4; shares compounds with TRPC6 inhibitor; HEK293 TRPC4/MOR, membrane potential dye fluorescence; channel activated by saturating DAMGO dose; inhibition, % at 10 µM; hit rate 42% among 920; AID 2776;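 active = compounds whose fluorescence signal differed from control wells by over 3 SD, either direction, in both duplicate plates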
TRPC4 spec = mouse TRPC4 off-target activity of TRPC6 inhibitors; hit rate 61% among 920; HEK293 TRPC4/mu-opioid, membrane potential fluorescence; activity change, negative = inhibition, % at 10 µM; shares compounds with TRPC6 inhibitor;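 active = rise or fall in signal beyond 3 SD of buffer-only wells in both replicate plates, either sign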;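 also: integrated kinetic ratio of fluorescence range over baseline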
HEK293 MPD ctr 2-1 = second counter-screen for TRPC6 inhibitors: parental HEK293 cells; shares compounds with TRPC6 inhibitor; parental HEK293 membrane potential dye fluorescence; maximal acetylcholine challenge after compound addition; signal change vs control, % at 10 µM; hit rate 31% among 920; AID 2779;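 active = membrane potential signal moving either way by over 3 SD of the maximum-effect control, in both duplicate plates, meaning non-specific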
HEK293 MPD ctr-1 = counter-screen for TRPC6 inhibitors: effect in parental HEK293 cells; shares compounds with TRPC6 inhibitor; parental HEK293 membrane potential dye fluorescence; membrane potential signal change, % at 10 µM; hit rate 60% among 920; AID 2780;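 active = membrane potential signal shifting up or down by more than 3 SD of buffer-only wells, on both duplicate plates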
HEK293 MPD ctr-2 = checks TRPC6 modulator effects in parental HEK293 cells; shares compounds with TRPC6 inhibitor; membrane potential dye fluorescence; membrane potential signal change, % at 10 µM; hit rate 51% among 2,400; AID 488924;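 active = membrane potential signal moves up or down beyond 5 SD from buffer-only wells, on both duplicate plates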
HEK293 MPD ctr 2-2 = second counter-screen for TRPC6 modulators: effect in parental HEK293 cells. hit rate 14% among 2,400. membrane potential dye fluorescence; after compound, maximal acetylcholine stimulation. AID 488926. shares compounds with TRPC6 inhibitor. inhibition, % at 10 µM;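 active = membrane potential signal drops by more than 5 SD from the mean control signal, in both duplicate plates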;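 also: plate controls were acetylcholine ECmax control wells for no effect and buffer only wells for full effect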
TRPC4/MOR mod = mouse TRPC4 off-target activity of TRPC6 modulators; shares compounds with TRPC6 inhibitor; HEK293 TRPC4/mu-opioid, membrane potential fluorescence; percent change from control (negative = decrease, positive = increase), % at 10 µM; hit rate 69% among 2,400; AID 488927;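 active = membrane potential signal moved up or down beyond 5 SD of buffer control wells, in both duplicate plates, actives on both sides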;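 also: plate controls were assay buffer wells for no effect and DAMGO maximal-effect wells for full effect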
TRPC4 ctr inh 2 = second selectivity test of TRPC6 modulators against mouse TRPC4. AID 488928. hit rate 55% among 2,400. inhibition, % at 10 µM. shares compounds with TRPC6 inhibitor. HEK293 TRPC4/mu-opioid, membrane potential dye fluorescence; stimulated with maximal-effect DAMGO;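 active = drop in membrane potential signal beyond 5 SD of the control wells in both duplicate plates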;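 also: TRPC4 counter screen for TRPC6 hits run under conditions tuned for TRPC6 not TRPC4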
TRPC6 block conf = mouse TRPC6 inhibitor confirmation; shares compounds with TRPC6 inhibitor; HEK293-TRPC6, membrane potential dye, ACh-evoked depolarization; inhibition, % at 10 µM; hit rate 43% among 3,300;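 active = fluorescence ratio falls more than 5 SD below the full-stimulation control mean, in both duplicate runs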;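 also: integrated fluorescence ratio of peak minus minimum over baseline after agonist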
TRPC6 act conf = confirmation of mouse TRPC6 activators; shares compounds with TRPC6 inhibitor; HEK293-TRPC6 membrane potential dye fluorescence, FDSS; activation, % at 10 µM; hit rate 11% among 2,800; AID 488961;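 active = ratio signal rise beyond 5 SD above unstimulated control wells' mean, seen in both duplicate runs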;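 also: plate controls were buffer EC0 wells for no effect and acetylcholine ECmax response for full effect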
* marks the source's active call; other numbers are inactive results; i = inactive; · = no result shown. An excerpt weighted towards active compounds, which were near 2.3% of everything screened.

SMILES	TRPC4 block	TRPC6 activator	TRPC4 potent	TRPC4 agonist	TRPC6 inhibitor	HEK293 MPD ctr-2	HEK293 MPD ctr 2-2	TRPC4/MOR mod	TRPC4 ctr inh 2	TRPC6 block conf	TRPC6 act conf	others
COc1cc2c(cc1OC)-c1c(OC)c(OC)cc3c1[C@H](C2)N(C)CC3	i	i	i	i	-7.7*	-412%*	i	-58%*	38%*	45%*	i
N/C(=N\[N+](=O)[O-])N1CCN(C(=O)c2ccccc2)CC1	i	i	i	i	i	·	·	·	·	·	·
COc1nc2ccccc2c(=O)n1-c1ccc(C)cc1	i	i	i	i	i	·	·	·	·	·	·
O=C(Nc1ccccc1)N1CC2CC(C1)c1cccc(=O)n1C2 (stereo unspecified)	i	i	i	i	i	·	·	·	·	·	·
Cc1ccc(C[n+]2c(-c3ccc(C)cc3)cc(-c3ccc(C)cc3)cc2-c2ccc(C)cc2)cc1	i	i	i	160*	-7*	·	·	·	·	81%*	i	TRPC4 spec 2=56%*;TRPC4 spec=-16%*;HEK293 MPD ctr 2-1=i;HEK293 MPD ctr-1=-196%*
OC(Cc1ccccc1)(c1ccccc1)C1CN2CCC1CC2 (stereo unspecified)	i	i	i	i	-5.4*	152%*	i	33%*	i	52%*	·
Cc1c(P(=S)(c2ccccc2)c2ccccc2)[n+]2ccccc2n1C	i	i	i	i	i	·	·	·	·	·	·
C[N+]1(C)[C@@H]2CC[C@H]1CC(OC(=O)C(c1ccccc1)c1ccccc1)C2 (stereo partly specified)	i	i	i	i	-5.3*	i	91%*	i	i	96%*	i
N#CC(C#N)=NNc1ccc(-n2ccc(C(F)(F)F)n2)cc1	i	i	i	i	-9.2*	170%*	i	27%*	71%*	62%*	i
O=C(c1ccc(Cl)cc1)C1CCCN(C2CCSCC2)C1 (stereo unspecified)	-5*	i	i	i	-7*	130%*	i	28%*	50%*	44%*	·
CCCNC(=O)c1c(N)n(CC2CCCO2)c2nc3ccccc3nc12 (stereo unspecified)	i	i	i	i	i	·	·	·	·	·	·
Cc1ccc(-c2nc3ccccc3c(=O)n2-c2cccc(C)n2)cc1	i	i	i	i	-6*	i	i	i	i	i	i
O=C(COc1ccccc1)NCCc1cnc[nH]1	i	i	i	i	i	·	·	·	·	·	·
CC1CN(c2ccc([N+](=O)[O-])c(N3CCCCC3)c2)CCN1 (stereo unspecified)	i	i	i	i	-5.3*	i	i	-10%*	i	i	i
O=C(c1cccc(C(F)(F)F)c1)C1CCCN(Cc2ncc[nH]2)C1 (stereo unspecified)	i	i	i	i	i	·	·	·	·	·	·
O=C(CCN1CCCCC1)Nc1ccc(Cl)cc1C(=O)c1ccccc1	i	i	i	i	i	·	·	·	·	·	·
C=CCn1c(O)c(C=Nc2ccc(OC)cc2C)c(=O)[nH]c1=O	i	i	i	i	i	·	·	·	·	·	·
COc1ccc2ccccc2c1CNCCc1ccccc1	i	i	i	i	-7.8*	·	·	·	·	66%*	·	TRPC4 spec 2=i;TRPC4 spec=16%*;HEK293 MPD ctr 2-1=i;HEK293 MPD ctr-1=5.0%*
Cc1cc(=O)oc2cc3c(cc12)CCCN3	i	i	i	i	i	·	·	·	·	·	·
CC[n+]1c(/C=C/C=C/c2ccc(N(C)C)cc2)sc2ccccc21	i	i	i	i	i	·	·	·	·	·	·
Cc1ccc2c(c1)[C@@H]1CN(C)CC[C@@H]1N2C(=O)Nc1cccc(C(F)(F)F)c1	i	i	i	i	-5.9*	i	i	-14%*	47%*	i	i
